Assay results reported in ChEMBL document CHEMBL3822382 (Eur J Med Chem, 2016).
Active and inactive are the calls of the source. The rule behind the calls is not given here.

Columns and labels:
[1] = system: 1411HP; experiment: Vascular disrupting activity against multidrug resistant human 1411HP cells xenografted in athymic nude mouse assessed as discoloration of tumor at 100 mg/kg, ip after 24 hrs; type: functional, organism-based
Outline: (§1)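 Athymic nude mice carried subcutaneous flank xenografts from 8 million cells in PBS. A single intraperitoneal dose of 100 mg/kg was given, and tumor discoloration was photographed 24 h later.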

[2] = system: 1411HP; experiment: Vascular disrupting activity against multidrug resistant human 1411HP cells xenografted in athymic nude mouse assessed as tumor necrosis at 100 mg/kg, ip after 24 hrs by hematoxylin and eosin staining based microscopic analysis; type: functional, organism-based
Outline: (§2)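 Athymic nude mice carried subcutaneous flank xenografts from 8 million cells. A single intraperitoneal dose of 100 mg/kg was given. After 24 h tumors were explanted, fixed in 5% formalin, paraffin-embedded and HE-stained for microscopic examination of vessels, hemorrhage and necrosis.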

[3] = system: A2780cisR; experiment: Vascular disrupting activity against human A2780cis cells xenografted in athymic nude mouse assessed as discoloration of tumor at 100 mg/kg, ip after 24 hrs; type: functional, organism-based; outline: as §1
[4] = system: HT-29; experiment: Cell cycle arrest in combretastatin A-4 resistant human HT-29 cells assessed as accumulation at G2 phase at 100 nM after 24 hrs by propidium iodide staining-based flow cytometry (reference value: 15.6 +/- 0.1%); type: functional
Outline: (§3)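 HT-29 cells (200,000/well) were treated 24 h with 100 nM indole, 5 μM CA-4 or DMSO. Cells were trypsinized, fixed in 4% formaldehyde (20 min, RT) and permeabilized in 90% ice-cold methanol (30 min). They were immunostained with anti-phospho-histone H3 (Ser10) (5 μg/mL, 37 °C, 1 h) plus an AlexaFluor-488 secondary, then stained with PI/RNase (30 min, 37 °C). Flow cytometry of 10,000 single cells assigned G1/S/G2/M.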

[5] = Cell cycle arrest in human 518A2 cells assessed as accumulation at G1 phase at 100 nM after 24 hrs by propidium iodide staining-based flow cytometry (reference value: 49.5%); type: functional
[6] = Cell cycle arrest in human 518A2 cells assessed as accumulation at G2/M phase at 100 nM after 24 hrs by propidium iodide staining-based flow cytometry (reference value: 26.3%); type: functional
[7] = system: HT-29; experiment: Cell cycle arrest in combretastatin A-4 resistant human HT-29 cells assessed as accumulation at S phase at 100 nM after 24 hrs by propidium iodide staining-based flow cytometry (reference value: 13.7 +/- 0.3%); type: functional; outline: as §3
[8] = system: HT-29; experiment: Cell cycle arrest in combretastatin A-4 resistant human HT-29 cells assessed as accumulation at S phase at 50 nM after 24 hrs by propidium iodide staining-based flow cytometry (reference value: 13.7 +/- 0.3%); type: functional
[9] = system: A2780cisR; experiment: Vascular disrupting activity against human A2780cis cells xenografted in athymic nude mouse assessed as tumor necrosis at 100 mg/kg, ip after 24 hrs by hematoxylin and eosin staining based microscopic analysis; type: functional, organism-based; outline: as §2
[10] = system: HT-29; experiment: Induction of cytoskeletal damage in combretastatin A-4 resistant human HT-29 cells xenografted in fertilized white leghorn chicken egg chorioallantoic membrane at 5 nmol after 24 hrs by hematoxylin and eosin staining based stereomicroscopic analysis; type: functional, cell-based
Outline: (§4)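 Pellets of 1×10^6 HT-29 cells in matrigel/serum-free RPMI placed on the CAM of fertilized eggs for 48 h. Then 5 nmol (100 µL of 50 µM in PBS) applied outside a silicon ring around the pellet; DMSO as control. Imaged by stereomicroscopy after 24 h. Micro-xenografts then explanted, formalin-fixed, paraffin-embedded and HE-stained.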

[11] = species: Gallus gallus; experiment: Cytotoxicity against fertilized white leghorn chicken egg chorioallantoic membrane microtumor model of CA-4 resistant human HT-29 cells assessed as reduction in embryo vitality at 5 nmol after 24 hrs; type: organism-based; details: ht-29, 24 h
[12] = Cell cycle arrest in human 518A2 cells assessed as apoptotic index ratio at 100 nM after 24 hrs by propidium iodide staining-based flow cytometry relative to control; type: functional
[13] = system: 518A2; experiment: Induction of microtubule disruption in human 518A2 cells at 100 nM incubated for 24 hrs by DAPI staining based immunofluorescence microscopic analysis; type: cell-based
Outline: (§5)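 518A2 cells (25,000/well) on coverslips treated 24 h with 100 nM. Cells fixed in 4% formaldehyde, permeabilized and blocked (Triton X-100/BSA). Stained with mouse anti-alpha-tubulin (37 °C, 1 h) and AlexaFluor-488 secondary; nuclei counterstained with DAPI (1 µg/mL). Imaged by fluorescence microscopy at 400×.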

[14] = system: Chorioallantoic membrane; experiment: Antivascular activity in fertilized white leghorn chicken egg chorioallantoic membrane assessed as disruption of preformed blood vessel at 2.5 nmol after 12 hrs by stereomicroscopic analysis; type: functional, tissue-based; details: Gallus gallus
[15] = system: HT-29; experiment: Antivascular activity against in combretastatin A-4 resistant human HT-29 cells xenografted in fertilized white leghorn chicken egg chorioallantoic membrane assessed as retraction of tumor cells at 5 nmol after 24 hrs by hematoxylin and eosin staining based stereomicroscopic analysis; type: functional, cell-based
Outline: (§6)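 Pellets of 1 × 10⁶ HT-29 cells in 10 μL of 1:1 matrigel/serum-free RPMI (gelled 30 min, 37 °C) were placed on the CAM of fertilized eggs and left 48 h. Then 100 μL of a 50 μM PBS dilution (5 nmol) was pipetted outside a silicon ring around the pellet; DMSO served as control. After 24 h, stereomicroscopy was done, and micro-xenografts were explanted, formalin-fixed, paraffin-embedded and HE-stained.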

[16] = system: HT-29; experiment: Cell cycle arrest in combretastatin A-4 resistant human HT-29 cells assessed as accumulation at G1 phase at 100 nM after 24 hrs by propidium iodide staining-based flow cytometry (reference value: 68.1 +/- 0.3%); type: functional; outline: as §3
[17] = system: HT-29; experiment: Antivascular activity against in combretastatin A-4 resistant human HT-29 cells xenografted in fertilized white leghorn chicken egg chorioallantoic membrane assessed as loss of cell to cell interaction at 5 nmol after 24 hrs by hematoxylin and eosin staining based stereomicroscopic analysis; type: functional; outline: as §6
[18] = system: 1411HP; experiment: Vascular disrupting activity against multidrug resistant human 1411HP cells xenografted in athymic nude mouse assessed as hemorrhage at 100 mg/kg, ip after 24 hrs by hematoxylin and eosin staining based microscopic analysis; type: functional, organism-based; outline: as §2
[19] = system: HT-29; experiment: Induction of apoptosis in combretastatin A-4 resistant human HT-29 cells xenografted in fertilized white leghorn chicken egg chorioallantoic membrane at 5 nmol after 24 hrs by hematoxylin and eosin staining based stereomicroscopic analysis; type: functional, cell-based; outline: as §4
[20] = system: Chorioallantoic membrane; experiment: Antivascular activity in fertilized white leghorn chicken egg chorioallantoic membrane assessed as blood vessel hemorrhage at 5 nmol after 12 hrs by stereomicroscopic analysis; type: functional, tissue-based; details: Gallus gallus
Outline: (§7)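 Fertilized white leghorn SPF eggs were incubated to day 5 at 37 °C and 50–60% humidity. A shell window was cut, 6 mm silicon rings were placed on developing CAM vessels, and eggs were incubated another 24 h. Compound (500 μM in PBS; 10 μL = 5 nmol, 20 μL = 10 nmol) or DMSO was pipetted inside the ring. Vessel changes were imaged by stereomicroscope at 0, 12 and 24 h.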

[21] = Cytotoxicity against fertilized white leghorn chicken embryos in CAM model assessed as lethality at 2.5 nmol after 24 hrs relative to control; type: organism-based, Gallus gallus; details: in vivo
[22] = system: 518A2; experiment: Effect on microtubule structure in human 518A2 cells at 100 nM incubated for 24 hrs by DAPI staining based immunofluorescence microscopic analysis; type: cell-based; outline: as §5
[23] = system: Chorioallantoic membrane; experiment: Antivascular activity in fertilized white leghorn chicken egg chorioallantoic membrane assessed as disruption of preformed blood vessel at 5 nmol after 12 hrs by stereomicroscopic analysis; type: functional, tissue-based; details: Gallus gallus; outline: as §7

COc1cc(-c2ncn(C)c2-c2ccc3c(c2)c(Cl)cn3C)cc(Br)c1OC.Cl
Activity [1]: Active
Activity [2]: Active
Activity [3]: Active
Activity [4]: 4.6%
Activity [5]: 41%
Activity [6]: 33.9%
Activity [7]: 8%
Activity [8]: 13.5%
Activity [9]: Active
Activity [10]: Active
Activity [11]: Non-toxic
Ratio [12]: 4.4
Activity [13]: Active
Activity [14]: Active
Activity [15]: Active
Activity [16]: 12%
Activity [17]: Active
Activity [18]: Active
Activity [19]: Active

COc1cc(-c2ncn(C)c2-c2ccc3c(c2)c(Cl)cn3C)cc(OC)c1OC
Activity [20]: Active
mortality at 24 h [21]: 67%
Activity [22]: inactive
Activity [23]: Active
